18 compounds from ChEMBL document CHEMBL1828621, “Single step synthesis of new fused pyrimidine derivatives and their evaluation as potent Aurora-A kinase inhibitors” (Eur J Med Chem, 2011) can be followed below.

As a reminder, the IC50 is the concentration that inhibits the measured activity by half. One may read the pIC50 as the IC50 on a negative log10 scale, so that one unit is a factor of ten.

Assay [1] relates to HCT-116. Kind of assay: Cytotoxicity against human HCT116 cells assessed as cell survival at 2.5 ug/ml after 48 hrs by sulforhodamine B method relative to control. Type of assay: functional. In short, it runs like this:
(§1)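 HCT116 colon tumour cells grown in RPMI 1640 with 5% FBS and 2 mM L-glutamine. Seeded at 10,000 cells/well and held 24 h at 37 °C, 5% CO₂ before dosing. Drugs kept as DMSO stocks at 400-fold the top final concentration, diluted in medium with gentamicin, tested at four concentrations for 48 h. Fixed with cold TCA (final 10%) for 60 min at 4 °C, stained with 0.4% SRB, bound dye dissolved in Tris-EDTA, read on an ELISA reader. Extra plates fixed at dosing served as baseline.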

Assay [2] concerns HCT-116. Description: Cytotoxicity against human HCT116 cells assessed as cell survival at 5 ug/ml after 48 hrs by sulforhodamine B method relative to control. Type of assay: functional. In short, it runs like this: as §1
Assay [3] relates to HCT-116. Kind of assay: Cytotoxicity against human HCT116 cells assessed as cell survival at 10 ug/ml after 48 hrs by sulforhodamine B method relative to control. Type of assay: functional. The method in brief:
as §1
On the technique in general: The SRB assay estimates cell density from bound dye.

Assay [4] relates to HCT-116. Description: Cytotoxicity against human HCT116 cells after 48 hrs by sulforhodamine B method. Type of assay: functional, cell-based. As to conditions: HCT-116, 48 h; call rule not given here. In short, it runs like this:
as §1

Assay [5] deals with HCT-116. Description: Cytotoxicity against human HCT116 cells assessed as cell survival at 1 ug/ml after 48 hrs by sulforhodamine B method relative to control. Type of assay: functional. The method in brief:
as §1

Another assay has as its target T1, Aurora kinase A (Homo sapiens, UniProt O14965).
T1 sequence (O14965 whole entry): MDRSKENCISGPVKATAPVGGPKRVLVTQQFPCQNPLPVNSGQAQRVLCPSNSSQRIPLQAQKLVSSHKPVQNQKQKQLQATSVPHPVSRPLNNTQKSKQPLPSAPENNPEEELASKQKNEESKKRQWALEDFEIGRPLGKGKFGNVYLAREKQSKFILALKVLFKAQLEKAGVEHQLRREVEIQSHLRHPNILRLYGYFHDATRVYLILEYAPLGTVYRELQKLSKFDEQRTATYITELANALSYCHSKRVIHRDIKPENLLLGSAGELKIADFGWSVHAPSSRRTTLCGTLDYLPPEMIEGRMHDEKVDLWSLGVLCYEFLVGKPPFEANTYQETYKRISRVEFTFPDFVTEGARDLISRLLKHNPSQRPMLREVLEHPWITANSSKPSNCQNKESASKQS
Kind of assay: Inhibition of GST-tagged Aurora A kinase expressed in insect cells assessed as inhibition of [33P]gamma-ATP incorporation in substrate after 60 mins by scintillation counting. As to conditions: for pIC50: read-out: IC50. In short, it runs like this: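 Reaction: biotinylated CHOCKtide substrate with ATP/[γ-33P]ATP mix, 60 min at room temperature, in 50 mM HEPES pH 7.5, 10 mM MgCl₂, 1 mM DTT, NaVO₃ and 0.2 mg/mL BSA. Stopped with EDTA/ATP plus streptavidin SPA beads; beads floated on 5 M CsCl and counted for phosphate incorporated into substrate.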

SMILES strings stand for the structures. pIC50: −log10 of the molar value. In brackets after ≈: the same amount, converted by molar mass.

On to `Cc1cc2ncc(S(=O)(=O)c3ccccc3)c(-c3ccccc3)n2n1`, for which the Ratio in the assay on HCT-116 [1] was found to be 0.698; in the assay on HCT-116 [2], 0.671; in the assay on HCT-116 [3] it was 0.597; in the assay with HCT-116 [5], 0.774. For the same compound, in the assay on HCT-116 [4], the IC50 is above 25 µg/mL. Further, at Aurora kinase A, the negative logarithm of the IC50 (pIC50) is 7.00.
As for `O=S(=O)(c1ccccc1)c1cnc2cc(-c3ccccc3)nn2c1-c1ccccc1`, the Ratio turned out to be 0.455 with HCT-116 [1], 0.43 in the assay on HCT-116 [2], 0.377 in the assay on HCT-116 [3] and 0.683 with HCT-116 [5]. For the same compound, the midpoint of inhibition in the assay with HCT-116 [4], the IC50, lay at 1.27 µg/mL (≈ 3.09 µM). For the same compound, the negative logarithm of the IC50 (pIC50) at Aurora kinase A is 7.29.
In the case of `COc1ccc(-c2cc3ncc(S(=O)(=O)c4ccccc4)c(-c4ccccc4)n3n2)cc1`, the Ratio in the assay with HCT-116 [1] is reported as 0.436; with HCT-116 [2], 0.288; with HCT-116 [3], 0.217; in the assay on HCT-116 [5], 0.516. For the same compound, the half-inhibitory concentration (IC50) in the assay with HCT-116 [4] was found to be 1.28 µg/mL (≈ 2.9 µM). In addition, the pIC50 at Aurora kinase A is 7.60.
For the compound `O=S(=O)(c1ccccc1)c1cnc2cc(-c3ccc(Cl)cc3)nn2c1-c1ccccc1`, the Ratio with HCT-116 [1] worked out at 0.508; in the assay on HCT-116 [2], 0.42; in the assay with HCT-116 [3] it was 0.42; with HCT-116 [5], 0.56. Half-maximal inhibition with HCT-116 [4] (IC50) was put at 1.64 µg/mL (≈ 3.68 µM). In addition, the pIC50 on Aurora kinase A is 6.92.
Take `Cc1nn2c(-c3ccccc3)c(S(=O)(=O)c3ccccc3)cnc2c1Br`: the Ratio in the assay on HCT-116 [1] is 0.373; with HCT-116 [2], 0.253; in the assay on HCT-116 [3] it was 0.183; in the assay on HCT-116 [5] it was 0.529. The values for the half-inhibitory concentration (IC50) with HCT-116 [4] and at Aurora kinase A were 2.21 µg/mL (≈ 5.16 µM) and “Not Active”, respectively.
In the case of `O=S(=O)(c1ccccc1)c1cnc2c(Br)c(-c3ccccc3)nn2c1-c1ccccc1`, the Ratio was determined as 0.42 in the assay on HCT-116 [1], 0.271 with HCT-116 [2], 0.24 in the assay with HCT-116 [3] and 0.629 with HCT-116 [5]. Further, the 50% inhibitory concentration (IC50) in the assay with HCT-116 [4] is 1.34 µg/mL (≈ 2.73 µM). The pIC50 on Aurora kinase A is 7.41.
Consider `O=S(=O)(c1ccccc1)c1cnc2cc(-c3ccccc3)nn2c1-c1ccc(Cl)cc1`, for which the Ratio was 0.953 in the assay on HCT-116 [1], 0.894 in the assay with HCT-116 [2], 0.797 in the assay with HCT-116 [3] and 0.987 with HCT-116 [5]. The IC50 in the assay with HCT-116 [4] was above 25 µg/mL; at Aurora kinase A it was “Not Active”.
In the case of `COc1ccc(-c2cc3ncc(S(=O)(=O)c4ccccc4)c(-c4ccc(Cl)cc4)n3n2)cc1`, the Ratio in the assay with HCT-116 [1] is reported as 0.794; in the assay with HCT-116 [2], 0.778; with HCT-116 [3], 0.744; in the assay with HCT-116 [5], 0.824. Also, the IC50 with HCT-116 [4] is above 25 µg/mL; on Aurora kinase A, “Not Active”.
For `Cc1ccc(-c2c(S(=O)(=O)c3ccccc3)cnc3cc(-c4ccc(Cl)cc4)nn23)cc1`, the Ratio with HCT-116 [1] is given as 0.665; in the assay with HCT-116 [2], 0.382; with HCT-116 [3] it was 0.333; with HCT-116 [5] it was 1. Also, the figures for the IC50 in the assay on HCT-116 [4] and at Aurora kinase A were 9.3 µg/mL (≈ 20.2 µM) and “Not Active”, respectively.
On to `O=S(=O)(c1ccccc1)c1cnc2nc3ccccc3n2c1-c1ccccc1`, for which the Ratio amounted to 0.885 in the assay on HCT-116 [1], 0.845 with HCT-116 [2], 0.82 in the assay with HCT-116 [3] and 0.984 in the assay on HCT-116 [5]. In addition, the IC50 is above 25 µg/mL in the assay on HCT-116 [4] and “Not Active” on Aurora kinase A.
On to `O=S(=O)(c1ccccc1)c1cnc2nc3ccccc3n2c1-c1ccc(Cl)cc1`, for which the Ratio in the assay with HCT-116 [1] was found to be 0.905; with HCT-116 [2] it was 0.889; with HCT-116 [3], 0.79; with HCT-116 [5] it was 0.95. In addition, the IC50 was above 25 µg/mL in the assay on HCT-116 [4] and “Not Active” at Aurora kinase A.
Regarding `O=S(=O)(c1ccccc1)c1cnc2nc3ccccc3n2c1-c1ccc(Br)cc1`, the Ratio came out at 0.748 with HCT-116 [1], 0.624 with HCT-116 [2], 0.209 in the assay on HCT-116 [3] and 1 with HCT-116 [5]. Moreover, the IC50 in the assay on HCT-116 [4] was 16.3 µg/mL (≈ 35.1 µM); on Aurora kinase A, “Not Active”.
On to `O=S(=O)(c1ccccc1)c1cnc2ncnn2c1-c1ccccc1`, for which the Ratio with HCT-116 [1] is listed as 0.302; with HCT-116 [2], 0.294; in the assay on HCT-116 [3] it was 0.256; in the assay on HCT-116 [5], 0.689. This compound returned an IC50 in the assay with HCT-116 [4] of 1.97 µg/mL (≈ 5.86 µM). Also, at Aurora kinase A, the pIC50 was 6.98.
In the case of `O=S(=O)(c1ccccc1)c1cnc2ncnn2c1-c1ccc(Cl)cc1`, the Ratio stood at 0.377 in the assay with HCT-116 [1], 0.316 with HCT-116 [2], 0.243 in the assay on HCT-116 [3] and 0.786 in the assay with HCT-116 [5]. Also, in the assay with HCT-116 [4], inhibition was half-maximal at 2.15 µg/mL (≈ 5.8 µM) (IC50). Also, the pIC50 on Aurora kinase A was 5.03.
For the compound `Cc1ccc(-c2c(S(=O)(=O)c3ccccc3)cnc3cc(-c4ccccc4)nn23)cc1`, the Ratio amounted to 0.745 in the assay with HCT-116 [1], 0.701 in the assay with HCT-116 [2], 0.253 in the assay on HCT-116 [3] and 1 in the assay on HCT-116 [5]. The 50% inhibitory concentration (IC50) with HCT-116 [4] was 18 µg/mL (≈ 42.3 µM); at Aurora kinase A, “Not Active”.
As for `Cc1ccc(-c2c(S(=O)(=O)c3ccccc3)cnc3c(Br)c(-c4ccccc4)nn23)cc1`, the Ratio was found to be 0.701 in the assay on HCT-116 [1], 0.53 in the assay with HCT-116 [2], 0.309 in the assay with HCT-116 [3] and 1 in the assay with HCT-116 [5]. Also, the figures for the IC50 in the assay with HCT-116 [4] and on Aurora kinase A were 14 µg/mL (≈ 27.8 µM) and “Not Active”, respectively.
`Cc1ccc(-c2cc3ncc(S(=O)(=O)c4ccccc4)c(-c4ccc(C)cc4)n3n2)cc1`: the Ratio stood at 0.764 with HCT-116 [1], 0.408 in the assay on HCT-116 [2], 0.246 in the assay with HCT-116 [3] and 1 in the assay on HCT-116 [5]. Also, the IC50 with HCT-116 [4] is 10.5 µg/mL (≈ 23.9 µM); on Aurora kinase A it was “Not Active”.
Regarding `COc1cccc2c1C(=O)c1c(O)c3c(c(O)c1C2=O)C[C@@](O)(C(=O)CO)C[C@@H]3O[C@H]1C[C@H](N)[C@H](O)[C@H](C)O1` [DOXORUBICIN], the Ratio in the assay on HCT-116 [1] is listed as 0.439; in the assay on HCT-116 [2], 0.42; in the assay with HCT-116 [3] it was 0.291; in the assay with HCT-116 [5], 0.523. In addition, the IC50 in the assay on HCT-116 [4] stood at 1.3 µg/mL (≈ 2.39 µM). For the same compound, the pIC50 on Aurora kinase A was 7.40.
